The test system of test [1] is Vero. Put plainly: Effect on metabolism of 40 ug/ml RBV in Vero E6 cells assessed as RBV-TP concentration at 10 ug/ml after 24 h. The class given is functional, Chlorocebus sabaeus. An outline of the steps:
(§1)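 Vero E6 cells were given [3H]RBV for 24 h at 37°C, alone or with added MPA (experiment 1) or guanosine (experiment 2). Perchloric acid extracts were resolved on SAX HPLC, and RBV-MP and RBV-TP were quantified by counting 1-min fractions. Values are the mean ± SD of three measurements, and the experiment was repeated twice.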

Test [2] concerns Vero. Put plainly: Effect on metabolism of 10 ug/ml RBV in Vero E6 cells assessed as RBV-TP concentration at 10 ug/ml after 24 h. In kind it is functional, Chlorocebus sabaeus. In outline:
as §1

For test [3], the system named is Vero. The experiment in a line: Inhibition of MPA effect on viral RNA in HTNV 76-118-infected Vero E6 cells at 35 uM. The class given is functional, cell-based. As to conditions: Hantaan virus.
Test [4] has as its system Vero. The experiment in a line: Inhibition of 1 ug/ml RBV-induced depression in intracellular GTP level in Vero E6 cells at 35 uM after 24 h. In kind it is functional, cell-based. As to conditions: Chlorocebus sabaeus.
Test [5] concerns Vero. The experiment in a line: Inhibition of 40 ug/ml RBV-induced depression in intracellular GTP level in Vero E6 cells at 35 uM after 24 h. As to conditions: Chlorocebus sabaeus. The class given is functional, cell-based. An outline of the steps: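 Vero E6 cells were treated for 24 h with 40 μg/ml RBV, with or without 10 μg/ml guanosine. Acid-soluble (perchloric acid) extracts were run on SAX HPLC, and GTP and ATP were quantified by UV at 260 nm. Values are the mean of three measurements.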

In test [6] the test system is Vero. The experiment in a line: Effect on metabolism of 10 ug/ml RBV in Vero E6 cells assessed as RBV-MP concentration at 10 ug/ml after 24 h. The class given is functional, Chlorocebus sabaeus. An outline of the steps: as §1
Test [7] concerns Vero. The experiment in a line: Increase in GTP level in Vero E6 cells at 35 uM after 24 hr relative to control. In kind it is functional, Chlorocebus sabaeus. In outline: (§2)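 Confluent 3-day-old Vero E6 cells incubated at 37°C with drug: 10 μg/ml RBV or 2.5 μg/ml MPA over a 0–72 h time course; RBV for 4 h; 10 μg/ml guanosine for 24 h. Ice-cold 0.5 M perchloric acid extracts neutralized with KOH, then SAX HPLC with an NH4H2PO4 gradient from pH 2.8 to 3.7. GTP and ATP read at 260 nm; mean of three measurements.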

The test system of test [8] is Vero. Put plainly: Effect on metabolism of 40 ug/ml RBV in Vero E6 cells assessed as RBV-MP concentration at 10 ug/ml after 24 h. The class given is functional, Chlorocebus sabaeus. An outline of the steps:
as §1

For test [9], the system named is Vero. The experiment in a line: Decrease in GTP level in Vero E6 cells at 2.5 ug/ml. Further details: scale not given: the % may be the effect or the level left. In kind it is functional, Chlorocebus sabaeus. An outline of the steps:
as §2

Test [10] deals with Vero. Put plainly: Effect on metabolism of 10 ug/ml RBV in Vero E6 cells assessed as RBV-TP concentration at 2 ug/ml after 24 h. In kind it is functional, Chlorocebus sabaeus. In outline: as §1
Test [11] relates to Vero. Put plainly: Effect on metabolism of 40 ug/ml RBV in Vero E6 cells assessed as RBV-MP concentration at 1 ug/ml after 24 h. The class given is functional, Chlorocebus sabaeus. In outline: as §1
Test [12] deals with Vero. Put plainly: Effect on metabolism of 40 ug/ml RBV in Vero E6 cells assessed as RBV-MP concentration at 2 ug/ml after 24 h. The class given is functional, Chlorocebus sabaeus. In outline: as §1
Test [13] concerns Vero. The experiment in a line: Effect on metabolism of 40 ug/ml RBV in Vero E6 cells assessed as RBV-TP concentration at 1 ug/ml after 24 h. In kind it is functional, Chlorocebus sabaeus. An outline of the steps:
as §1

Test [14] concerns Vero. Put plainly: Effect on metabolism of 40 ug/ml RBV in Vero E6 cells assessed as RBV-MP concentration at 5 ug/ml after 24 h. In kind it is functional, Chlorocebus sabaeus. In outline: as §1
Test [15] relates to Vero. Put plainly: Effect on metabolism of 10 ug/ml RBV in Vero E6 cells assessed as RBV-MP concentration at 1 ug/ml after 24 h. In kind it is functional, Chlorocebus sabaeus. In outline:
as §1

The test system of test [16] is Vero. Put plainly: Effect on metabolism of 40 ug/ml RBV in Vero E6 cells assessed as RBV-TP concentration at 5 ug/ml after 24 h. The class given is functional, Chlorocebus sabaeus. An outline of the steps:
as §1

The nature of test [17]: Inhibition of viral RNA levels in HTNV76-118-infected Vero E6 cells at 10 ug/ml. In kind it is functional, Hantaan virus. As to conditions: Orthohantavirus hantanense, 76-118, Vero.
Test [18] concerns Vero. The experiment in a line: Decrease in GTP level in Vero E6 cells at 40 ug/ml after 24 h. The class given is functional, Chlorocebus sabaeus. More on the design: scale not given: the % may be the effect or the level left.
Test [19] deals with Vero. Put plainly: Effect on metabolism of 10 ug/ml RBV in Vero E6 cells assessed as RBV-MP concentration at 2 ug/ml after 24 h. In kind it is functional, Chlorocebus sabaeus. An outline of the steps: as §1
For test [20], the system named is Vero. Put plainly: Effect on metabolism of 10 ug/ml RBV in Vero E6 cells assessed as RBV-TP concentration at 1 ug/ml after 24 h. The class given is functional, Chlorocebus sabaeus. In outline: as §1
Test [21] deals with Vero. Put plainly: Effect on metabolism of 10 ug/ml RBV in Vero E6 cells assessed as RBV-MP concentration at 5 ug/ml after 24 h. In kind it is functional, Chlorocebus sabaeus. In outline:
as §1

Test [22] concerns Vero. Put plainly: Effect on metabolism of 40 ug/ml RBV in Vero E6 cells assessed as RBV-TP concentration at 2 ug/ml after 24 h. In kind it is functional, Chlorocebus sabaeus. In outline:
as §1

Test [23] has as its system Vero. The experiment in a line: Effect on metabolism of 10 ug/ml RBV in Vero E6 cells assessed as RBV-TP concentration at 5 ug/ml after 24 h. The class given is functional, Chlorocebus sabaeus. In outline:
as §1

Test [24] is described as follows: Inhibition of viral RNA levels in HTNV76-118-infected Vero E6 cells at 0.5 ug/ml. In kind it is functional, Hantaan virus. The settings on record: Orthohantavirus hantanense, 76-118, Vero.
The subject of test [25] is Vero. Put plainly: Decrease in GTP level in Vero E6 cells at 40 ug/ml after 4 h. In kind it is functional, cell-based. As to conditions: Chlorocebus sabaeus. An outline of the steps:
as §2

Test [26] is described as follows: Inhibition of viral RNA levels in HTNV 76-118-infected Vero E6 cells at 40 ug/ml after 3 days. In kind it is functional, Hantaan virus. The settings on record: Orthohantavirus hantanense, 76-118, Vero, 72 h.
Test [27] deals with Vero. The experiment in a line: Decrease in GTP level in Vero E6 cells at 10 ug/ml. In kind it is functional, Chlorocebus sabaeus. More on the design: scale not given: the % may be the effect or the level left. An outline of the steps:
as §2

Test [28] concerns Vero. The experiment in a line: RBV metabolism in Vero E6 cells assessed as RBV-MP concentration at 10 ug/ml after 24 h. The class given is functional, Chlorocebus sabaeus. In outline: as §1
Test [29] concerns Vero. The experiment in a line: RBV metabolism in Vero E6 cells assessed as RBV-TP concentration at 10 ug/ml after 24 h. The class given is functional, Chlorocebus sabaeus. In outline:
as §1

For test [30], the system named is Vero. The experiment in a line: RBV metabolism in Vero E6 cells assessed as RBV-TP concentration at 40 ug/ml after 24 h. The class given is functional, Chlorocebus sabaeus. An outline of the steps: as §1
Test [31] concerns Vero. The experiment in a line: RBV metabolism in Vero E6 cells assessed as RBV-MP concentration at 40 ug/ml after 24 h. The class given is functional, Chlorocebus sabaeus. An outline of the steps:
as §1

The source made the active and inactive calls. The rule behind the calls is not given here.

Results on three compounds are retold here after ChEMBL document CHEMBL1142140, “Activity of ribavirin against Hantaan virus correlates with production of ribavirin-5'-triphosphate, not with inhibition of IMP dehydrogenase” (2007).

`Nc1nc2c(ncn2[C@@H]2O[C@H](CO)[C@@H](O)[C@H]2O)c(=O)[nH]1` [GUANOSINE]: the Activity in the test on Vero [1] is 65 pmol; in the test on Vero [2], 14 pmol; with Vero [6], 1.9 pmol; with Vero [7] it was 145%; with Vero [8], 8.6 pmol. The outcome in the test on Vero [3], in the test on Vero [4] and in the test on Vero [5] was Active.

As usually defined, the inhibition is the change of the read-out against control, counted positive when it falls. Consider `COc1c(C)c2c(c(O)c1C/C=C(\C)CCC(=O)O)C(=O)OC2` [MYCOPHENOLIC ACID], for which the Activity is 90% in the test on Vero [9]; 6.8 pmol in the test on Vero [10]; 4.2 pmol in the test on Vero [11]; 3.8 pmol in the test with Vero [12]; 26 pmol in the test on Vero [13]; 3.9 pmol in the test on Vero [14]. Moreover, the Activity in the test on Vero [15] turned out to be 1.3 pmol; with Vero [16], 26 pmol; in the test with Vero [18], 80%; in the test on Vero [19] it was 1.3 pmol; in the test on Vero [20], 7.8 pmol; with Vero [21], 1.2 pmol. Also, the figures for the Activity in the test on Vero [22] and in the test on Vero [23] were 27 pmol and 7 pmol, respectively. Further, the inhibition at 10 µg/mL in test [17] is -70%.

Take `NC(=O)c1ncn([C@@H]2O[C@H](CO)[C@@H](O)[C@H]2O)n1` [RIBAVIRIN]: the inhibition at 0.5 µg/mL in test [24] was -80%. Besides, in the test on Vero [25], the outcome was Active. In [26], the inhibition at 40 µg/mL is 99.9%. The Activity with Vero [27] was 40%; in the test with Vero [18], 50%; with Vero [28] it was 1.1 pmol; in the test on Vero [29], 6.5 pmol; in the test on Vero [30], 22 pmol; in the test on Vero [31], 3.2 pmol.
